# Experimental data collected from several papers.
# Each line is one published result; the experiments were not run side by side.
# Cell line: MCF7
# Effect on: cell growth or viability
SMILES,technique,time,IC50
Cc1cccc(N=C2C(=O)N(Cc3cccc(Cl)c3)c3ccccc32)c1,MTT,48 h,2.12 µM
CCOC(=O)C(=CNc1ccc(Oc2ccccc2)cc1)C(=O)OCC,MTT,24 h,102 µM
O=[N+]([O-])c1cc(Br)c(O)c(C=NNc2ccc(Br)cc2)c1,MTT,24 h,9.23 µM
COc1cccc2c1C(=O)c1c(O)c3c(c(O)c1C2=O)C[C@@](O)(C(=O)CO)C[C@@H]3O[C@H]1C[C@H](N)[C@H](O)[C@H](C)O1,MTT,,34.3 µM
CCOC(=O)c1c(C)nc2ccc(-c3ccc(F)cc3F)cc2c1O,MTT,48 h,27 µM
C[C@H]1[C@H](C)CC[C@]2(C)CC[C@]3(C)C(=CC(=O)[C@@H]4[C@@]5(C)CC[C@@H](O)[C@](C)(C(=O)NCc6cn(-c7cccc(Br)c7)nn6)[C@@H]5CC[C@]43C)[C@H]12,MTT,24 h,67 µM
C/C(=N\C1CCCCC1/N=C(\C)c1c(O)c2ccccc2oc1=O)c1c(O)c2ccccc2oc1=O (stereo not shown),MTT,48 h,66.4 µM
NS(=O)(=O)c1ccc(-n2nc(-c3nnc(S)o3)cc2-c2ccccc2)cc1,fluorescence,48 h,35.4 µM
Fc1ccc2c(-c3nnc(Cc4ccccc4)[nH]3)nn(Cc3ccc(Cl)cc3Cl)c2c1,,48 h,192 µM
CO[C@H]1[C@H](O[C@H]([C@H]2O[C@@H](n3ccc(=O)[nH]c3=O)[C@H](O)[C@@H]2O)[C@H](NCCCNC(=O)[C@@H](NC(=O)[C@@H](NC(=O)N[C@H](C(=O)O)C(C)C)[C@@H]2CCN=C(N)N2)[C@@H](OC(=O)CCCCCCCCCCCCN(O)C(=N)N)C(C)C)C(=O)O)O[C@H](CN)[C@H]1O,WST-1,,0.95 µM
C(=N\Nc1cc(N/N=C/c2cccc3cccnc23)ncn1)/c1cccc2cccnc12,MTT,48 h,7.02 µM
Fc1ccc(NC(=S)N/N=C/c2cccc3cc4ccccc4nc23)cc1,MTT,48 h,> 50 µM
O=C1C(=Nc2ccc(Cl)cc2)c2ccccc2N1Cc1ccc(Br)cc1,MTT,48 h,2.16 µM
COc1ccccc1/C=N/N=C1\C(=O)Nc2ccccc21,MTT,48 h,22.1 µg/mL
CC(=O)OC[C@H]1O[C@@H](n2cc(Cn3c(C(=O)/C=C/c4ccc(F)cc4)nc4ccccc43)nn2)[C@H](OC(C)=O)[C@@H](OC(C)=O)[C@H]1OC(C)=O,LDH,48 h,2.48 µM
CN(C)C(=O)Nc1nc2ccc(Br)cc2c(=O)n1-c1ccccc1,MTT,48 h,109 µM
O=C1C(=Nc2ccc(Cl)cc2Br)c2ccccc2N1Cc1ccc(Br)cc1,MTT,48 h,2.54 µM
C[C@H]1[C@H](C)CC[C@]2(C(=O)O)CC[C@]3(C)C(=CC[C@@H]4[C@@]5(C)CC[C@H](O)C(C)(C)[C@@H]5CC[C@]43C)[C@H]12,thymidine uptake,24 h,25.7 µM
O=[N+]([O-])c1cc(I)c(O)c(C=NNc2ccc(Br)cc2)c1,MTT,24 h,13.7 µM
Cc1nnc(-c2nn(Cc3ccc(Cl)cc3Cl)c3ccccc23)o1,,48 h,19.8 µM
CC(=O)O[C@@H]1[C@@H](OC(C)=O)[C@H](OC(C)=O)CO[C@H]1n1cc(Cn2c(C(C)=O)nc3ccccc32)nn1,LDH,48 h,2.73 µM
CNc1cccc(Nc2nc(-c3ccncc3)nc3c2CNCC3)c1,MTT,,> 100 µM
